Key:
Cavia porcellus [1] = organism: Cavia porcellus; test: Anticholinergic activity was measured by the guinea pig ileum test; c = NA means no activity found at the doses used.; type: functional
Outline: (§1)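 Guinea pig whole ileum strips in McEwan's solution, gassed with O2/CO2 95:5, 37 °C organ bath, 1 g tension. Cumulative acetylcholine concentration-response curves were run to constancy, then repeated after 15–20 min equilibration with increasing antagonist concentrations. Mean curves gave dose ratios, from which competitive antagonism and pA2 were derived.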

[2] = Cholinergic potency was expressed in terms of relative activity vs acetylcholine.; type: functional
Sus scrofa [3] = organism: Sus scrofa; test: Half life period was measured at 37 degree C in […] from d[acid]/dt.; type: ADME; settings: pig, in vitro; in the assay text read “esterase” for “plasma”
Outline: (§2)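 Hog liver carboxylesterase (EC 3.1.1.1), 2.4 units, with substrate at 5.6×10^-3 mol L-1 in 0.5 M potassium phosphate pH 7.4 containing gentisate internal standard, 37 °C. Rate was taken from acid formation.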

[4] = Half life period was measured at 7.4 pH from d[quant]/dt.; type: ADME; settings: pH 7.4
Outline: (§3)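 Chemical hydrolysis in 0.5 M potassium phosphate, pH 7.4, 37 °C. Rate was followed by appearance of the acid product or loss of the quaternary salt. Where salt contained amine hydrochloride, initial concentration was taken from final acid after complete hydrolysis. Half-life was estimated from both where resolved.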

Canis familiaris = organism: Canis familiaris; test: The hydrolytic kinetics expressed as Kobs was measured in dog plasma at 37 degree C; type: ADME, Canis lupus familiaris
Outline: (§4)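 Fresh dog blood was centrifuged and the upper layer filtered through 0.8 and 0.2 µm membranes. 2 mL plasma samples with gentisic acid internal standard were incubated. 5 µL aliquots taken at intervals were assayed against acid standard curves in methanol. Rates came from acid appearance or quaternary salt loss.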

Sus scrofa [5] = organism: Sus scrofa; test: The hydrolytic kinetics expressed as Kobs was measured in […] at 37 degree C; type: ADME; settings: pig; outline: as §2
[6] = Half life period was measured at 37 degree C in dog plasma from d[quant]/dt.; type: ADME, Canis lupus familiaris; outline: as §4
Cavia porcellus [7] = organism: Cavia porcellus; test: Anticholinergic activity was measured by the guinea pig ileum test.; type: functional; settings: Cavia porcellus, Ileum; read-out: pA2 (converted); outline: as §1
Cavia porcellus [8] = organism: Cavia porcellus; test: Antihistamine activity was measured by the guinea pig ileum test.; type: functional; settings: Cavia porcellus, Ileum; read-out: pA2 (converted)
Outline: (§5)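 Guinea pig ileum strips, McEwan's solution, Carbogen, 37 °C, 1 g tension. Cumulative histamine concentration-response curves were recorded before and after 15–20 min equilibration with rising antagonist concentrations. pA2 came from dose ratios of mean curves.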

[9] = Half life period was measured at 7.4 pH from d[acid]/dt.; type: ADME; settings: pH 7.4; outline: as §3
Cavia porcellus [10] = organism: Cavia porcellus; test: Antihistamine activity was measured by the guinea pig ileum test; c = NA means no activity found at the doses used.; type: functional; outline: as §5
[11] = The hydrolytic kinetics expressed as Kobs was measured at 7.4 pH at 37 degree C; type: ADME; settings: pH 7.4; outline: as §3
[12] = Cholinergic potency was expressed in terms of relative activity vs acetylcholine; c = NA means no activity found at the doses used.; type: functional
[13] = Cholinergic potency was expressed in terms of relative activity vs acetylcholine; NA means no activity found at the doses used.; type: functional
Cavia porcellus [14] = organism: Cavia porcellus; test: Anticholinergic activity was measured by the guinea pig ileum test; NA means no activity found at the doses used; type: functional; outline: as §1
Felis catus [15] = organism: Felis catus; test: acetylcholine antagonist effect of compound on cat blood pressure at concentration 5.7*10e-8 in 8 min; type: functional
Outline: (§6)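 Adult cats anesthetized ip with α-chloralose (80 mg/kg) plus sodium pentobarbitone (6 mg/kg), bilaterally vagotomized, artificially respired. Carotid arterial pressure recorded. Drugs given iv via brachial vein. Acetylcholine dose giving 70-80% of maximal vasodepressor response used throughout. Test drug injected, acetylcholine response checked 1 min later, then every ~2-3 min. Value is % of control vasodepressor response to acetylcholine.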

Felis catus [16] = test: acetylcholine antagonist effect of compound on cat blood pressure at concentration 5.7*10e-8 mol/kg in 1 min; type: functional
Outline: (§7)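 Adult cats under ip α-chloralose (80 mg/kg) plus pentobarbitone (6 mg/kg), bilaterally vagotomized and artificially respired. Carotid blood pressure was recorded. An iv acetylcholine dose giving 70–80% of maximal vasodepressor response was used. After iv test drug, acetylcholine responses were checked at 1 min and then every 2–3 min and expressed as % of control. Doses were given in mol/kg, escalating after recovery.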

Felis catus [17] = organism: Felis catus; test: acetylcholine antagonist effect of compound on cat blood pressure at concentration 5.7*10e-7 in 1 min; type: functional; outline: as §7
Felis catus [18] = organism: Felis catus; test: acetylcholine antagonist effect of compound on cat blood pressure at concentration 5.7*10e-8 in 10 min; type: functional; outline: as §7
Felis catus [19] = organism: Felis catus; test: acetylcholine antagonist effect of compound on cat blood pressure at concentration 5.7*10e-7 in 12 min; type: functional; outline: as §7
Felis catus [20] = organism: Felis catus; test: acetylcholine antagonist effect of compound on cat blood pressure at concentration 5.7*10e-8 in 6 min; type: functional; outline: as §6
Felis catus [21] = organism: Felis catus; test: acetylcholine antagonist effect of compound on cat blood pressure at concentration 5.4*10e-8 in 2 min
Felis catus [22] = organism: Felis catus; test: acetylcholine antagonist effect of compound on cat blood pressure at concentration 5.7*10e-8 in 4 min; type: functional; outline: as §6
Felis catus [23] = organism: Felis catus; test: acetylcholine antagonist effect of compound on cat blood pressure at concentration 5.7*10e-7 in 15 min; type: functional; outline: as §7
Felis catus [24] = organism: Felis catus; test: acetylcholine antagonist effect of compound on cat blood pressure at concentration 5.7*10e-7 in 24 min; type: functional; outline: as §7
Felis catus [25] = organism: Felis catus; test: acetylcholine antagonist effect of compound on cat blood pressure at concentration 5.7*10e-7 in 6 min; type: functional; outline: as §7
Felis catus [26] = organism: Felis catus; test: acetylcholine antagonist effect of compound on cat blood pressure at concentration 5.7*10e-7 in 18 min; type: functional; outline: as §7
Felis catus [27] = organism: Felis catus; test: acetylcholine antagonist effect of compound on cat blood pressure at concentration 5.7*10e-7 in 3 min; type: functional; outline: as §7
Felis catus [28] = organism: Felis catus; test: acetylcholine antagonist effect of compound on cat blood pressure at concentration 5.7*10e-7 in 9 min; type: functional; outline: as §7
Felis catus [29] = organism: Felis catus; test: acetylcholine antagonist effect of compound on cat blood pressure at concentration 5.7*10e-7 in 21 min; type: functional; outline: as §7

In the case of `CCC(C)C(=O)OC[N+]12CCC(CC1)CC2` (stereo unspecified), the pA2 (Cavia porcellus [1]) is reported as “No activity” and the Activity [2] is reported as 1.
In the case of `CCC(C(=O)OC[N+](CC)(CC)CC)c1ccccc1.[Cl-]` (stereo unspecified), the T1/2 (Sus scrofa [3]) is reported as 2.1 h, the half-life [4] is reported as 2.5 h and the K obs (Canis familiaris) is reported as 0.00815 min⁻¹. For the same compound, the K obs (Sus scrofa [5]) was 0.00542 min⁻¹, the half-life [6] was 1.4 h and the Kb (Cavia porcellus [7]) was 0.251 µM. The Kb (Cavia porcellus [8]) was 0.316 µM and the half-life [9] was 2.6 h.
In the case of `CC[N+](CC)(CC)COC(=O)C1(c2ccccc2)CCCC1`, the pA2 (Cavia porcellus [10]) is reported as “No activity” and the Kb (Cavia porcellus [7]) is reported as 0.0794 µM.
Work on `CC1CCC[N+]1(C)COC(=O)C(c1ccccc1)C1CCCC1` (stereo unspecified) yielded a Kb (Cavia porcellus [7]) of 0.000501 µM and a Kb (Cavia porcellus [8]) of 0.0126 µM.
In the case of `C[N+]1(COC(=O)C2(c3ccccc3)CCCC2)CCCC1.[Cl-]`, the pA2 (Cavia porcellus [10]) is reported as “No activity”, the Kb (Cavia porcellus [7]) is reported as 0.0501 µM and the K obs [11] is reported as 0.000181 min⁻¹. The half-life [9] was 64 h.
For `CCC(C(=O)OC[n+]1ccn(C)c1)c1ccccc1.[Cl-]` (stereo unspecified), the half-life [4] was 6 h, the Kb (Cavia porcellus [7]) was 1.26 µM and the Kb (Cavia porcellus [8]) was 1.26 µM. The half-life [9] was 5.7 h.
With `CCC(C)C(=O)OC[N+]1(C)CCCC1C` (stereo unspecified) the Kb (Cavia porcellus [7]) was 12.6 µM and the Activity [12] was “No activity”.
With `CCC(C)C(=O)OC[N+]1(C)CCCC1` (stereo unspecified) the Kb (Cavia porcellus [8]) was 2.51 µM and the pA2 (Cavia porcellus [1]) was “No activity”.
For `C[N+]1(C2OC(=O)c3ccccc32)CCCC1` (stereo unspecified), the Activity [13] was “No activity” and the pA2 (Cavia porcellus [14]) was “No activity”.
In the case of `CC(C(=O)OC[N+]1(C)CCCC1)(c1ccccc1)c1ccccc1.[Cl-]`, the pA2 (Cavia porcellus [10]) is reported as “No activity”, the Kb (Cavia porcellus [7]) is reported as 0.00398 µM and the K obs [11] is reported as 0.000193 min⁻¹. It also gave a half-life [9] of 60 h.
Compound `CC1CCC[N+]1(C)COC(=O)C1(c2ccccc2)CC1.[Cl-]` (stereo unspecified) has a Kb (Cavia porcellus [7]) of 0.251 µM, a Kb (Cavia porcellus [8]) of 0.575 µM and a K obs [11] of 0.00055 min⁻¹. The half-life [9] was 21 h.
With `CC[N+](CC)(CC)COC(=O)C(c1ccccc1)C1CCCCC1.[Cl-]` (stereo unspecified) the Response (Felis catus [15]) was 83%, the Response (Felis catus [16]) was 0% and the Response (Felis catus [17]) was 0%. For the same compound, the Response (Felis catus [18]) was 100%, the Response (Felis catus [19]) was 43% and the Response (Felis catus [20]) was 67%. For the same compound, the Response (Felis catus [21]) was 0%, the Response (Felis catus [22]) was 50% and the Kb (Cavia porcellus [7]) was 0.00251 µM. It also gave a Response (Felis catus [23]) of 60%, a Kb (Cavia porcellus [8]) of 2 µM and a Response (Felis catus [24]) of 100%. For the same compound, the Response (Felis catus [25]) was 0%, the Response (Felis catus [26]) was 78% and the Response (Felis catus [27]) was 0%. For the same compound, the Response (Felis catus [28]) was 0% and the Response (Felis catus [29]) was 93%.
In the case of `C[N+]1(COC(=O)Cc2ccccc2)CCOCC1.[Cl-]`, the K obs (Canis familiaris) is reported as 1.73 min⁻¹, the half-life [6] is reported as 4 h and the half-life [9] is reported as 8 h.

Reference: ChEMBL document CHEMBL1121584, “Soft drugs. 3. A new class of anticholinergic agents” (J Med Chem, 1980)
